Statin myotox sup: suppressors of statin myotoxicity in C2C12 myotubes, primary screen, cell-based, single point, plate reader. rescue of ATP level, % at 7.49 µM. AID 602340, 2012. 330,000 tested, 0.78% active. C2C12 myotubes + simvastatin, ATP luminescence, 48 h; scaled: DMSO 0, geranylgeraniol control 100;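 active means mean ATP rescue above about 67%, or every replicate alone reaching that limit, limit read from the data, passing the limit was not always enough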;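 further: myotubes were challenged with 10 µM simvastatin during compound exposure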
Cneo AK release: Cryptococcus neoformans cell lysis inducers, primary screen, AK release luminescence, single concentration; 360,000 tested, 0.2% active; C. neoformans lysis, adenylate kinase release luminescence, 4 h; normalised: neutral wells 0, clomiphene wells 100; lysis activity, % at 15 µM;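 active means mean lysis activity across replicates of at least 80%, whatever share of replicates individually reach that level; inactive means mean lysis activity below 80%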
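Assay system: Cryptococcus neoformans yeast cells / Dosing: single-point compound dose / Timing: 4 h at 37 °C static, read 1 h later / Measured by: luminescence of released adenylate kinase using an AK detection reagent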
Mot1-301 SUMO: yeast Mot1-301 growth rescue at high temperature, primary screen, SUMOylation pathway inhibitor project, S. cerevisiae, ATP luminescence, 38.5C; S. cerevisiae Mot1-301 growth rescue; percent above DMSO median, 100 means doubled; growth rescue, % at 18.8 µM; 320,000 tested, 1% active; AID 2716, 2010;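 active means every valid replicate shows activation above 250% relative to neutral control wells; inactive means the rest, any valid replicate at or below 250%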
Efflux pump mplx: inhibitors of Candida efflux pumps in yeast, primary screen, S. cerevisiae, Nile Red, multiplex. S. cerevisiae Candida pump triplex. inhibition, % at 10 µM. 330,000 tested, 0.44% active. AID 485275, 2010;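 active means plate passing quality check with inhibition over a set limit, or well fluorescence over plate mean plus 4 SD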;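 further: Nile Red retained in pooled yeast measured as flow cytometry median fluorescence; higher means more Nile Red kept so more efflux inhibition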
Hits are given with their value; . = inactive; / = not tested or not shown; + = active, no number; ! = not confirmed by another sample. An excerpt weighted towards active compounds, which were near 1.8% of everything screened.

SMILES | Statin myotox sup | Cneo AK release | Mot1-301 SUMO | Efflux pump mplx
COc1ccc(S(=O)(=O)N(C(C)=O)c2ccc3oc(=O)sc3c2)cc1 | 87 | . | . | .
CCOC(=O)C1CCN(C(=O)c2c(-c3ccccc3)noc2C)CC1 | / | / | 765 | .
Cc1cccc(NC(=O)CCS(=O)(=O)c2ccc(Cl)cc2)c1 | . | . | . | .
CC(=O)N/C(=C\c1ccccc1)C(=O)OCC(=O)c1ccc(F)cc1 | . | . | . | .
O=C(CC1C(=O)OCN1C(=O)OCc1ccccc1)OCC(=O)c1ccccc1 (stereo not given) | 103 | . | . | .
CCc1ccccc1NC(=O)CCN1C(=O)c2ccccc2C1=O | 133 | . | . | .
N#Cc1ccccc1CSc1nc(N2CCCCC2)nc(N2CCCCC2)n1 | 117.4 | . | . | .
O=C(NN1C(=O)c2ccccc2C1=O)C1CCCCC1 | 100 | . | . | .
COC(=O)c1ccccc1NC(=O)c1ccccc1OC | 123.6 | . | . | .
Cc1ccc(CCNc2ccc3ccccc3c2)cn1 | 94 | / | . | .
Nc1ncnc2nc(Sc3ccc(Cl)cc3)[nH]c12 | . | . | . | .
O=C1C(=C(c2ccccc2)c2ccccc2)Nc2ccccc21 | 100 | . | . | .
O=C(C[C@@H]1CC[C@@H]2[C@H](COC[C@H](O)CN2Cc2cccc(Cl)c2)O1)N1CCCCC1 | . | . | / | /
C[C@H]1CN([C@@H](C)CO)C(=O)c2c(c3ccccc3n2C)-c2ccccc2CO[C@@H]1CN(C)S(=O)(=O)c1ccc(F)cc1 | / | . | / | /
COc1ccc(/C=C/c2nc3ccccc3n2Cc2ccc(OC)c(OC)c2)cc1 | . | / | 353 | .
CCOC(=O)C1CCCN(C(=O)c2c(-c3ccccc3)noc2C)CC1 (stereo not given) | . | . | / | /
CCOc1cc(CNn2nnnc2N)ccc1OCC(=O)NC(C)(C)C | 83 | . | . | .
Cc1ccc(C)c(NC(=O)Cn2nnc(C(=O)NCc3ccco3)c2N)c1 | . | . | . | .
COC(=O)c1cc(CSc2nc3ccc(C)cc3[nH]2)oc1C | . | . | / | .
COc1ccc(C(=O)c2ccccc2O)c(O)c1 | . | . | . | .
CCCN1CCN(CCCNC(=O)CCCn2nc(C)c3sc4ccccc4c3c2=O)CC1 | . | . | 352 | .
Cc1cc(C(=O)N2CCCC(C(=O)c3ccc4ccccc4c3)C2)nn1C (stereo not given) | . | / | . | .
Cc1cc2c(cc1C)/C(=C\C(N)=O)NC(C)(C)C2 | 142.4 | . | . | .
Cc1ccc(C)c(NC(=O)C2CC(O)CN2C(=O)OC(C)(C)C)c1 (stereo not given) | . | . | . | .
N#C/C(=N\O)c1nc2ccccc2s1 | . | . | . | .
SMILES | Statin myotox sup | Cneo AK release | Mot1-301 SUMO | Efflux pump mplx
CCOc1cc(C(=O)Nc2cc(C)ccc2OC)ccc1OCC(=O)N1CCCCC1 | 115 | . | . | .
CCN(CC)c1nc(C#N)cc(-c2ccc(OC)cc2)n1 | 109 | . | . | .
O=C(C[C@@H]1CC[C@H]2[C@@H](COC[C@@H](O)CN2Cc2ccc(Oc3ccccc3)cc2)O1)Nc1nccs1 | 100.0 | . | / | /
COc1ccc(CNC(=O)/C=C/c2cc3c(cc2Br)OCO3)cc1 | 86 | . | . | .
S=c1nc(-c2ccco2)[nH][nH]1 | 96 | . | . | .
NS(=O)(=O)c1ccc(CCNC(=O)CN2CCN(c3cccc(Cl)c3)CC2)cc1 | / | / | . | .
